Screens as filed in PubChem.
E-selectin induc: induces E-selectin expression in human endothelial cells; P16581; HUVEC E-selectin immunofluorescence imaging; normalized: neutral wells 0, TNF-alpha wells 100; activation, % at 7.58 µM; actives 0.37% (n = 260,000); AID 686992;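 active = mean E-selectin-positive cell signal at least 10% of the positive control, reached in at least 60% of replicates, without over 20% cell loss; inconclusive = no rule given, readout overlaps actives, possibly toxicity-flagged; inactive = the rest, including those meeting only one limit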
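Read-out: % PE-positive cells | Test system: HUVEC | Doses: One compound dose added by pin transfer | Buffer or medium: EGM-2 over gelatin coat | Signal: Immunofluorescence imaging | Benchmarks: TNF-alpha, DMSO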
DENV2 CPE: DENV2-induced cell death inhibition; DENV2-infected cells, cytopathic effect rescue, plate reader; CPE inhibition, % at 9.99 µM; actives 1.7% (n = 350,000); AID 651640; in the data active = CPE inhibition above about 20%, passing the limit was not always enough; inconclusive = no clear call, values can overlap the other calls; tested in BHK-21 cells;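 note: 0% = median of neutral control wells and 100% = median of positive control wells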
ERAP1 HTS inh: inhibitors of human ERAP1 aminopeptidase. Q9NZ08. recombinant ERAP1, Leu-AMC fluorescence, 60 min. inhibition, % at 10.7 µM. actives 0.15% (n = 340,000). AID 652197;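 active = mean replicate inhibition of at least 30%, or all replicates individually reaching that 30% level; inactive = mean below 30% and not every replicate reaching it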;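 note: 0% = neutral control wells and 100% = L-leucinethiol positive control wells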
Target sequence (Q9NZ08 whole entry, looked up): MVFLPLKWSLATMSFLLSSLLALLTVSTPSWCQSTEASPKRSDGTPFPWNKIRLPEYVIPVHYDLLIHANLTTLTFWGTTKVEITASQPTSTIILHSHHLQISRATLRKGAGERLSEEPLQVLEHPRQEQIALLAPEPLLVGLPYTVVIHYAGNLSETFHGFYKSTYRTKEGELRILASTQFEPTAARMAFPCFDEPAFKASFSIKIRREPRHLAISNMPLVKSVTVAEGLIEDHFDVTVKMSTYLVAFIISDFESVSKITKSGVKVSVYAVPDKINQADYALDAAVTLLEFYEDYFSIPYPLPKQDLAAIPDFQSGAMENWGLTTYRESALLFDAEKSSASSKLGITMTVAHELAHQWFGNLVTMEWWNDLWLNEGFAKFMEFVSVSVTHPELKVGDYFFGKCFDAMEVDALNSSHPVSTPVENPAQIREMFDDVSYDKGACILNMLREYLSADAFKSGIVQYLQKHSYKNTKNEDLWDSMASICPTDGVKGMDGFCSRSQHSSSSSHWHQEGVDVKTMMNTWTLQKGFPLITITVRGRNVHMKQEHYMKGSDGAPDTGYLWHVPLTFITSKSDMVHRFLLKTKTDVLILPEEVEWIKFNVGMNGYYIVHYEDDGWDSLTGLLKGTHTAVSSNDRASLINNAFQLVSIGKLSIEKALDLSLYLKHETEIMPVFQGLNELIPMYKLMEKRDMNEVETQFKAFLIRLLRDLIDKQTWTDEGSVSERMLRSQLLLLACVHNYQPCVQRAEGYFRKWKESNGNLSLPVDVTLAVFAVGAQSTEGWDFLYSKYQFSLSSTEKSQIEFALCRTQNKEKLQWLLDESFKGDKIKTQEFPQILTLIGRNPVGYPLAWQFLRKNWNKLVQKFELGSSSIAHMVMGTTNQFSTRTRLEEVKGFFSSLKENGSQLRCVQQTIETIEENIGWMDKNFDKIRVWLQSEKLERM
SIRT5 inh: blocks human SIRT5 desuccinylation of peptide. Q9NXA8. Purified SirT5, succinyl-peptide AMC, trypsin-coupled fluorescence. inhibition, % at 15 µM. actives 1.1% (n = 330,000). AID 652115; in the data active = inhibition above about 15%; inconclusive = no clear call, values can overlap the other calls
PglD DTNB: PglD (C. jejuni) enzyme inhibition. AID 602405. purified PglD enzyme, DTNB colorimetric CoA detection. inhibition, % at 12.5 µM. actives 0.098% (n = 360,000); in the data active = inhibition above about 16%, passing the limit was not always enough; inconclusive = no clear call, values can overlap the other calls
An asterisk follows results filed as active; ! = a repeat was not active. A selection: hits, their analogues and other compounds. The true share with any hit is near 2.5%.

How did COc1cccc(CNC(=O)[C@@H]2[C@@H](CO)[C@@H]3Cn4c(ccc(-c5cccc(OC)c5)c4=O)[C@@H]3N2C)c1 do in these assays?
E-selectin induc: 0; DENV2 CPE: 1; ERAP1 HTS inh: 0; SIRT5 inh: -1; PglD DTNB: 0

Results for CNC[C@H]1Oc2ccc(NC(=O)C3CCCCC3)cc2CC(=O)N([C@H](C)CO)C[C@H]1C ?
E-selectin induc: 0; DENV2 CPE: -2; ERAP1 HTS inh: 0; SIRT5 inh: 0; PglD DTNB: 0

How did CCC(C(=O)N1CCOCC1)n1nc(C)c2sc3ccccc3c2c1=O (stereo unspecified) do in these assays?
DENV2 CPE: 8; ERAP1 HTS inh: -6; SIRT5 inh: 30*; PglD DTNB: -7

What do the screens show for `C[C@H]1CN([C@@H](C)CO)S(=O)(=O)c2ccc(C3=CCCC3)cc2O[C@@H]1CN(C)C(=O)Cc1ccncc1`?
E-selectin induc: 0; DENV2 CPE: 31*; ERAP1 HTS inh: 1; SIRT5 inh: 4; PglD DTNB: -51

Results for Cc1nnc2c3ccccc3c(-c3ccccc3)nn12 ?
PglD DTNB: -3

How did CC(C)C[C@H](NC(=O)c1nc[nH]c1C(=O)NC1CCN(C(=O)OC(C)(C)C)CC1)C(=O)OC(C)(C)C do in these assays?
E-selectin induc: 0; DENV2 CPE: 50*; ERAP1 HTS inh: -3; PglD DTNB: 4

How did CCCCCCCCCCCCCCCC[n+]1ccc(C(N)=O)cc1 do in these assays?
PglD DTNB: -4

Results for CC=Cc1ccc2n(c1=O)C[C@@H]1[C@@H](CO)[C@H](C(=O)NCc3ccc(F)cc3)N(CC)[C@H]21 (mixture of isomers) ?
E-selectin induc: 1; DENV2 CPE: -2; ERAP1 HTS inh: 1; SIRT5 inh: 0; PglD DTNB: 7

How did Cc1cc(C(=O)COc2ccc(C#N)cc2)c(C)n1-c1ccc2c(c1)OCO2 do in these assays?
E-selectin induc: 1; DENV2 CPE: 0; ERAP1 HTS inh: -3; SIRT5 inh: 35*; PglD DTNB: 4

Results for COc1ccccc1OCCNC(=O)CN1C(=O)NC2(CCCCC2)C1=O ?
DENV2 CPE: -1; ERAP1 HTS inh: 1; SIRT5 inh: 0; PglD DTNB: -5

What do the screens show for `CO[C@@H]1CN(C)C(=O)c2cc(NC(=O)NC3CCCCC3)ccc2OC[C@@H](C)N(CC2CC2)C[C@@H]1C`?
E-selectin induc: 0; ERAP1 HTS inh: -4; SIRT5 inh: 3; PglD DTNB: -5

What do the screens show for `C/C=C/c1ccc([C@H]2[C@@H](CN(C)C(=O)CC)N(C(=O)NC(C)C)[C@H]2CO)cc1`?
E-selectin induc: 1; DENV2 CPE: 27*; ERAP1 HTS inh: 2; SIRT5 inh: 2; PglD DTNB: 0

What do the screens show for `CCOc1ccc(CCN2C(=O)C(=O)N([C@@H](Cc3ccccc3)CN3CCC[C@H]3CN3C(=O)C(=O)NC[C@@H]3Cc3ccc(O)cc3)C[C@@H]2CC(C)C)cc1`?
E-selectin induc: 0; DENV2 CPE: inconclusive; ERAP1 HTS inh: 1; SIRT5 inh: -2

Results for CCCC(=O)N1CCC2(CC1)CN(C(=O)C1CC1)[C@H](CO)c1[nH]c3cc(OC)ccc3c12 ?
E-selectin induc: 0; DENV2 CPE: 34*; ERAP1 HTS inh: -1; SIRT5 inh: 2

How did COc1cc(/C=N/NC(=O)c2csc3c2CCCC3)ccc1OCCN1CCOCC1 do in these assays?
E-selectin induc: 0; DENV2 CPE: -4; ERAP1 HTS inh: 1; SIRT5 inh: 2; PglD DTNB: -3

How did CC1(C(=O)NCc2cccc(C(F)(F)F)c2)CCN1Cc1cc2ccccc2o1 (stereo unspecified) do in these assays?
E-selectin induc: -1; DENV2 CPE: 56*; ERAP1 HTS inh: 1; SIRT5 inh: -21; PglD DTNB: -5

What do the screens show for `CC1C=NC(S(=O)(=O)N2CC[C@@H]3[C@H]2c2cc(-c4cccc(F)c4)ccc2N(C)[C@H]3CO)=N1` (stereo partly specified)?
E-selectin induc: 0; DENV2 CPE: -3; ERAP1 HTS inh: 2; SIRT5 inh: 5; PglD DTNB: 2

Results for CS(=O)(=O)N1CCCCN2[C@@H](CO)[C@@H](c3ccc(C4=CCCC4)cc3)[C@@H]2C1 ?
E-selectin induc: 0; DENV2 CPE: 29*; ERAP1 HTS inh: 2; SIRT5 inh: 2; PglD DTNB: -2
